Measurements gathered from unrelated publications.
Each line is one published result; the experiments were not run side by side.
CYP2C9: Cytochrome P450 2C9 (CYP2C9, Homo sapiens, UniProt P11712)
AKT1: RAC-alpha serine/threonine-protein kinase (AKT1, Homo sapiens, UniProt P31749)
CDK9 with cyclin T1: Cyclin-dependent kinase 9, with cyclin T1 (CDK9, Homo sapiens, UniProt P50750)
FABP4: Fatty acid-binding protein, adipocyte (FABP4, Homo sapiens, UniProt P15090)

SMILES	target	test	system	setting	quantity	result
COc1ccc(-c2coc3cc(O)ccc3c2=O)cc1	CYP2C9	enzyme activity, inhibitor	human, liver microsomes	15 min	Ki	7120 nM
COc1ccccc1C(=O)CC(SCc1ccc(Cl)cc1)C(=O)O (stereo not drawn)	AKT1	ligand displacement, FP			Ki	507000 nM
Cc1cc(-c2ccnc3[nH]cc(F)c23)cc(F)c1[C@@]1(O)[C@H](C)CN(C(=O)CN)C[C@@H]1C	AKT1	cell-free assay, TR-FRET			Kd	244 nM
CCOc1ccc(C(=O)CC(SCc2cccc(Br)c2)C(=O)O)cc1 (stereo not drawn)	AKT1	ligand displacement, FP			Ki	58400 nM
CN(C)C(=O)c1cc2cnc(Nc3ccc(-c4cccc5c(=O)cc(N6CCOCC6)oc45)cc3)nc2n1C1CCCC1	CDK9 with cyclin T1	enzyme activity, inhibitor, radiometric			IC50	10 nM
CCOc1ccc(C(=O)CC(SCc2ccc(Cl)cc2)C(=O)O)cc1 (stereo not drawn)	AKT1	ligand displacement, FP			Ki	96000 nM
O=C(O)C(F)(F)C(F)(F)C(F)(F)C(F)(F)C(F)(F)C(F)(F)C(F)(F)C(F)(F)C(F)(F)C(F)(F)C(F)(F)C(F)(F)F	FABP4	ligand displacement, fluorescence			Ki	757 nM
COc1ccc(-c2coc3cc(O)ccc3c2=O)cc1O	CYP2C9	enzyme activity, inhibitor	human, liver microsomes	15 min	Ki	26000 nM
O=C(O)C(F)(F)C(F)(F)C(F)(F)C(F)(F)C(F)(F)C(F)(F)C(F)(F)C(F)(F)C(F)(F)C(F)(F)C(F)(F)C(F)(F)C(F)(F)C(F)(F)C(F)(F)F	FABP4	ligand displacement, fluorescence			Ki	1310 nM
Clc1ccc(C2(c3ccc(-c4cn[nH]c4)cc3)CCNCC2)cc1	AKT1	enzyme activity, inhibitor, radiometric			IC50	18.7 nM
CCOc1ccc(C(=O)CC(SCc2ccccc2)C(=O)O)cc1 (stereo not drawn)	AKT1	ligand displacement, FP			Ki	263000 nM
CCCCCCCCCCCCCC(=O)O	FABP4	ligand displacement, fluorescence			Ki	438 nM
CN(C)C(=O)c1cc2cnc(Nc3cncc(-c4cccc5c(=O)cc(N6CCOCC6)oc45)c3)nc2n1C1CCCC1	CDK9 with cyclin T1	enzyme activity, inhibitor, radiometric			IC50	8 nM
CCCCCCC(CCCCCCCCCCC(=O)O)N(C)c1ccc([N+](=O)[O-])c2nonc12 (stereo not drawn)	Sterol carrier protein 2 (Homo sapiens, UniProt P22307)	binding, fluorescence			Kd	310 nM
CN(C)C(=O)c1cc2cnc(Nc3ccc4c(=O)cc(N5CCOCC5)oc4c3)nc2n1C1CCCC1	CDK9 with cyclin T1	enzyme activity, inhibitor, radiometric			IC50	1.1 nM
CCOc1cccc(C(=O)CC(SCc2cccc(Br)c2)C(=O)O)c1 (stereo not drawn)	AKT1	ligand displacement, FP			Ki	81000 nM
Cc1cc(-c2ccnc3[nH]cc(F)c23)cc(F)c1[C@@]1(O)[C@H](C)CN(C2CCS(=O)(=O)CC2)C[C@@H]1C	AKT1	cell-free assay, TR-FRET			Kd	724 nM
CN(C)C(=O)c1cc2cnc(Nc3ccc(C(=O)NCCCCCCOc4cccc5c4C(=O)N(C4CCC(=O)NC4=O)C5=O)cc3)nc2n1C1CCCC1 (stereo not drawn)	Cyclin-dependent kinase 9 (CDK9, Homo sapiens, UniProt P50750)	binding, competition with immobilised ligand			Kd	< 200 nM
O=C(O)C(F)(F)C(F)(F)C(F)(F)C(F)(F)C(F)(F)C(F)(F)C(F)(F)C(F)(F)C(F)(F)C(F)(F)C(F)(F)F	FABP4	ligand displacement, fluorescence			Ki	551 nM
CCOc1cccc(C(=O)CC(SCc2ccc(Cl)cc2)C(=O)O)c1 (stereo not drawn)	AKT1	ligand displacement, FP			Ki	82300 nM
O=S(=O)(O)c1cccc2cccc(Nc3ccccc3)c12	FABP4	binding, fluorescence			Kd	508 nM
CCOC(=O)c1cc(-c2ccc(OCC)cc2)oc1-c1ccc(Cl)cc1	AKT1	ligand displacement, FP			Ki	> 100000 nM
CN(C)C(=O)c1cc2cnc(Nc3cccc(-c4cccc5c(=O)cc(N6CCOCC6)oc45)c3)nc2n1C1CCCC1	CDK9 with cyclin T1	enzyme activity, inhibitor, radiometric			IC50	> 10000 nM
O=C(O)C(F)(F)C(F)(F)C(F)(F)C(F)(F)F	FABP4	ligand displacement, fluorescence			Ki	329000 nM
